Article PMC9753112 (ACS Omega, 2022)
≈ marks a conversion by molar mass, not a printed value. Where “and” joins values, the source holds several entries; their conditions need not be identical. Equal values may be shown once. Entries after “also recorded” stand apart in the source; their conditions may differ. Read-outs that look alike come from different tables or passages of the source. Blank lines part the entries; values can stand above or below the compound they belong to.

Legend:
HepG2 cells [1] = assay: MTT cytotoxicity assay, HepG2 cells; assay type: cell-based; conditions: Homo sapiens, HepG2, read-out: IC50 (HepG2)
How it was run: (§1)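 Cells grown in medium with 10% FBS and 1% penicillin-streptomycin under CO2 at 37 °C and seeded at 5 × 10^4 per well. They were exposed to the test compound at 0.01, 0.1, 1, 10 and 100 μM, and viability was read by MTT absorbance as percent of control. IC50 came from dose-response curves, averaged over three independent trials.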

MCF-7 cells [2] = assay: MTT cytotoxicity assay, MCF-7 cells; assay type: cell-based; conditions: for IC50: Homo sapiens; for cytotoxicity in words: against MCF-7 and HepG2 cells
How it was run: as §1

[3] = test system: solid Ehrlich carcinoma cells; assay: In vivo solid Ehrlich carcinoma
PARP-1 = PARP-1 (Homo sapiens, UniProt P09874); assay: PARP-1 enzyme inhibition; assay type: biochemical
Sequence of PARP-1 (P09874 whole entry): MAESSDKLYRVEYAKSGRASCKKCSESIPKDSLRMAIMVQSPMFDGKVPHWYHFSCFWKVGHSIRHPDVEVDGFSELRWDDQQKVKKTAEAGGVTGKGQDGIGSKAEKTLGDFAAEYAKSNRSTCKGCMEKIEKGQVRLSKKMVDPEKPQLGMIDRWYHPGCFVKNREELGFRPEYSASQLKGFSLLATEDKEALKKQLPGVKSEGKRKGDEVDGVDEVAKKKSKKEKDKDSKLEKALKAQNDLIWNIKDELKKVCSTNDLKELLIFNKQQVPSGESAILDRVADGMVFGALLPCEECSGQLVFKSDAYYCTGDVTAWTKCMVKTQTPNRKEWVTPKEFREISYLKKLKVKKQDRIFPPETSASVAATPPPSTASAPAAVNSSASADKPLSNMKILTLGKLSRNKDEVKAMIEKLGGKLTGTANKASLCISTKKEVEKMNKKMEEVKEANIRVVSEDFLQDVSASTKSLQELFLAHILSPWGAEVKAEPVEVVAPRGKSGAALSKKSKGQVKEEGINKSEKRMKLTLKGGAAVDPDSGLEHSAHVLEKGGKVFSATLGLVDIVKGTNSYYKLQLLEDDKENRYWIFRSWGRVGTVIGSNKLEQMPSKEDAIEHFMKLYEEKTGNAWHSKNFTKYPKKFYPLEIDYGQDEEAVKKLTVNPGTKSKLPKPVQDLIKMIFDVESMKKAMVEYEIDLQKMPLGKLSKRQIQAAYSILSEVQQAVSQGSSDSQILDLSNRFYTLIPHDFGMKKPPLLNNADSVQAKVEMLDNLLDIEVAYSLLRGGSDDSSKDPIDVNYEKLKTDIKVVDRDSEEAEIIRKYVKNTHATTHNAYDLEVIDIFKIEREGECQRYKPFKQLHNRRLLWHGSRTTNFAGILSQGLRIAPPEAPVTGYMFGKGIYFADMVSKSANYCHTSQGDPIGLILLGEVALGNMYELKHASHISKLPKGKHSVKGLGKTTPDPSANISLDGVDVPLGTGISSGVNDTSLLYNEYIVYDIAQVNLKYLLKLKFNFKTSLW

EGFR = EGFR (Homo sapiens, UniProt P00533); assay: EGFR enzyme inhibition; assay type: biochemical
Sequence of EGFR (P00533 25-1210): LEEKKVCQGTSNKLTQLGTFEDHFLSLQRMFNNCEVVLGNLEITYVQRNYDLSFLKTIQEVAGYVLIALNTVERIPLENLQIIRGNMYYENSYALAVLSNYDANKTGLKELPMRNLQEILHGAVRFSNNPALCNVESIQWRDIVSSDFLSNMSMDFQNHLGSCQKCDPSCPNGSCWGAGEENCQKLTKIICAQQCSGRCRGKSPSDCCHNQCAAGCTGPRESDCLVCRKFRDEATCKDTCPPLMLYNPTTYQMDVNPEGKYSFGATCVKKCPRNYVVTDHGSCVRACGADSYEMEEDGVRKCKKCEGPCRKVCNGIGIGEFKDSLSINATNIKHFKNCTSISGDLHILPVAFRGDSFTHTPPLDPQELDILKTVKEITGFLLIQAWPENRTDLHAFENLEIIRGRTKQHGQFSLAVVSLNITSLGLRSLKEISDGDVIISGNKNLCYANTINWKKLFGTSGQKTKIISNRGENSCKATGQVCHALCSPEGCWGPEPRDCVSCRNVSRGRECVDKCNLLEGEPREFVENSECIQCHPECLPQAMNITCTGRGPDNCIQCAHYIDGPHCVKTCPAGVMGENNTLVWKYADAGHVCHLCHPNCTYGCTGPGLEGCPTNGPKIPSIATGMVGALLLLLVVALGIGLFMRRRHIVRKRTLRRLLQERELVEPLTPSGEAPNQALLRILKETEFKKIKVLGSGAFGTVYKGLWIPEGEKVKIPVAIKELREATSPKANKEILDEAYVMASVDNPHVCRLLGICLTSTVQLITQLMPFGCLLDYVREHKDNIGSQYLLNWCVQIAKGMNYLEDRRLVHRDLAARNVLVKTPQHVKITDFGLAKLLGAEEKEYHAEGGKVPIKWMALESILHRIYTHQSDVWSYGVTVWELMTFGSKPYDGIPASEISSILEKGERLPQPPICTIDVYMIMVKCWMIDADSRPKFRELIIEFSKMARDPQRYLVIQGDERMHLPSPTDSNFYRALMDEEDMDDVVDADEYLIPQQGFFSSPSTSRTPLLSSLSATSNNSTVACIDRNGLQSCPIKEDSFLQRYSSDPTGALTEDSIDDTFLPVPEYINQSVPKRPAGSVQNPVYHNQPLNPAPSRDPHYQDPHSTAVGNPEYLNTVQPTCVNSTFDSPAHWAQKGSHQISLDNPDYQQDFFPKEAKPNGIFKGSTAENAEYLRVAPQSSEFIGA

[4] = test system: normal cell lines MCF-10A and THLE2; assay: MTT assay on normal breast; assay type: cell-based
How it was run: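 Normal breast MCF-10A and normal liver THLE2 cells, cultured with 10% FBS and 1% penicillin-streptomycin under CO2 at 37 °C. They were seeded at 5 × 10^4 per well and treated with the test compound at 0.01–100 μM. MTT absorbance gave percent viability versus untreated control.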

MCF-7 cells [5] = assay: Cell cycle analysis; assay type: cell-based
How it was run: (§2)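 DNA content of untreated and treated cells was measured by flow cytometry as histograms. The percentage of cells in each cycle phase was compared before and after 48 h exposure.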

HepG2 cells [6] = assay: Annexin V/PI apoptosis-necrosis assessment, HepG2; assay type: cell-based; conditions: HepG2, IC50 dose, 48 h
MCF-7 cells [7] = assay: Annexin V/PI apoptosis-necrosis assessment, MCF-7; assay type: cell-based; conditions: MCF-7, IC50 dose, 48 h
HepG2 cells [8] = assay: Cell cycle analysis; assay type: cell-based
How it was run: as §2

MCF-7 = conditions: antiproliferative activity ref 29; cited from earlier work
HEPG-2 = conditions: antiproliferative activity ref 29; cited from earlier work
MCF-7 cells [9] = conditions: read-out: IC50 (MCF-7 cells); cytotoxic action ref 32; cited from earlier work
[10] = SEC-bearing mice, 5 mg/kg BW IP, seven doses, mean ± SD n = 6
[11] = SEC-bearing mice, 5 mg/kg BW IP, seven doses, mean ± SD n = 6, 5 mg/kg
[12] = SEC-bearing mice, after treatment

Compound: O=C(NNC(=S)Nc1ccccc1)c1cc2ccccc2[nH]1 [2a, 1-(1H-Indol-2-yl-carbonyl)-4-Phenyl-thiosemicarbazide]
- IC50 (HepG2 cells [1]): 12400 nM

Compound: S=c1[nH]nc(-c2cc3ccccc3[nH]2)n1-c1ccccc1 [3a, 5-(1H-Indol-2-yl)-4-phenyl-1,2,4-triazole-3(4H)-thione]
- IC50 (HepG2 cells [1]): 7390 nM

Compound: S=c1[nH]nc(-c2cc3ccccc3[nH]2)n1-c1ccc(Cl)cc1 [3b, 4-(4-Chlorophenyl)-5-(1H-indol-2-yl)-2H-1,2,4-triazole-3(4H)-thione]
- IC50 (HepG2 cells [1]): 17200 nM
- IC50 (MCF-7 cells [2]; MCF7, read-out: IC50 (MCF-7)): 14200 nM

Compound: O=c1[nH]cc(F)c(=O)[nH]1 [5-FU, reference compound]
- tumor inhibition ratio (TIR%) ([3]; SEC-bearing mice, 5 mg/kg BW IP, seven doses): 65.7%
- tumor volume [3, 10]: 114 mm^3

Compound: OCCSc1nnc(-c2cc3ccccc3[nH]2)n1-c1ccccc1 [12a, 3-(2-Hydroxyeth-1-ylsulfanyl)-5-(1H-indol-2-yl)-4-phenyl-1,2,4-triazole]
- IC50 (HepG2 cells [1]): 16300 nM
- IC50 (MCF-7 cells [2]; MCF7, read-out: IC50 (MCF-7)): 12100 nM
- IC50 (MCF-7 cells [2]; MCF7, read-out: IC50 range): 6210 to 16300 nM
- cytotoxicity in words (MCF-7 cells [2]): moderate activity

- IC50 (PARP-1): 2.13 nM
- IC50 (EGFR): 78.1 nM
Compound: OCCSc1nnc(-c2cc3ccccc3[nH]2)n1-c1ccc(Cl)cc1 [12b, 4-(4-Chlorophenyl)-3-(2-hydroxyeth-1-ylsulfanyl)-5-(1H-indol-2-yl)-1,2,4-triazole]
- IC50 (HepG2 cells [1]): 3210 nM
- inhibition at 100 µM ([4]; read-out: cell inhibition): 80%
- IC50 (MCF-7 cells [2]; MCF7, read-out: IC50 (MCF-7)): 2670 nM
- cytotoxicity in words (MCF-7 cells [2]): potent cytotoxicity

- IC50 (PARP-1): 21.6 nM
- IC50 (EGFR): 140 nM
Compound: CC(O)CSc1nnc(-c2cc3ccccc3[nH]2)n1-c1ccccc1 (stereo not drawn) [13a, 3-(2-Hydroxyprop-1-ylsulfanyl)-5-(1H-indol-2-yl)-4-phenyl-1,2,4-triazole]
- IC50 (HepG2 cells [1]): 8910 nM
- IC50 (MCF-7 cells [2]; MCF7, read-out: IC50 (MCF-7)): 6210 nM
- IC50 (MCF-7 cells [2]; MCF7, read-out: IC50 range): 6210 to 16300 nM
- cytotoxicity in words (MCF-7 cells [2]): moderate activity

Compound: CC(O)CSc1nnc(-c2cc3ccccc3[nH]2)n1-c1ccc(Cl)cc1 (stereo not drawn) [13b, 4-(4-Chlorophenyl)-3-(2-hydroxyprop-1-ylsulfanyl)-5-(1H-indol-2-yl)-1,2,4-triazole]
- cell cycle arrest phase (MCF-7 cells [5]; MCF-7): arrested cell division at the G2/M phase
- %DIP G2/M (MCF-7 cells [5]; MCF-7, 1.07 μM, 48 h): 26.4%
- IC50 (PARP-1): 1.24 nM
- IC50 (HepG2 cells [1]): 320 nM
- early apoptosis (HepG2 cells [6]): 23.61%
- late apoptosis (HepG2 cells [6]): 9.34%
- necrosis-induced cell death (HepG2 cells [6]): 6.01%
- necrosis-induced cell death, fold increase (HepG2 cells [6]): 6.1 fold
- total apoptotic cell death (HepG2 cells [6]): 32.95%
- total apoptotic cell death, fold increase (HepG2 cells [6]): 34.68 fold
- IC50 (EGFR): 62.4 nM
- early apoptosis (MCF-7 cells [7]): 10.6%
- late apoptosis (MCF-7 cells [7]): 16.9%
- necrosis-mediated cell death (MCF-7 cells [7]): 5.06%
- necrosis-mediated cell death, fold increase (MCF-7 cells [7]): 4.18 fold
- total apoptotic cell death (MCF-7 cells [7]): 27.63%
- total apoptotic cell death, fold vs control (MCF-7 cells [7]): 26 fold
- cell cycle arrest phase (HepG2 cells [8]; HepG2): arrested cell division at the S phase
- %DIP S (HepG2 cells [8]; HepG2, 0.32 μM, 48 h): 45.21%
- toxicity to healthy cells ([4]; normal cells): no toxicity to healthy cells
- IC50 (MCF-7 cells [2]; MCF7, read-out: IC50 (MCF-7)): 1070 nM
- cytotoxicity in words (MCF-7 cells [2]): potent cytotoxicity
- histopathological examination of liver tissues ([3]; SEC-bearing mice treated): improvement in liver tissues and retained them near normal; also recorded: Mild hydropic degeneration of hepatocytes
- tumor volume [3, 10]: 129.6 ± 13.6 mm^3
- Hb [3, 11]: 7.29 g/dL
- total protein [3, 11]: 5.6 g/dL and 5.6 ± 0.39 g/dL
- tumor weight [3, 11]: 74.6 mg and 74.6 ± 2.79 mg
- tumor inhibition ratio (TIR%) ([3]; SEC-bearing mice, 5 mg/kg BW IP, seven doses, 5 mg/kg): 66.7% and 66.7 ± 1.06%
- ALT [3, 12]: 50.6 U/L
- AST [3, 12]: 60.3 U/L
- WBC [3, 12]: 4360 L⁻¹

- total protein [3, 10]: 6.2 ± 0.47 g/dL
Compound: C#Cc1cccc(Nc2ncnc3cc(OCCOC)c(OCCOC)cc23)c1 [Erlotinib, reference compound]
- IC50 (HepG2 cells [1]): 2910 nM
- IC50 (MCF-7 cells [2]; MCF7, read-out: IC50 (MCF-7)): 2510 nM
- tumor volume [3, 10]: 114.6 ± 12.5 mm^3
- tumor weight [3, 11]: 69.3 mg and 69.3 ± 2.19 mg

Compound: c1ccc(CSc2nc(-c3cc4ccccc4[nH]3)n[nH]2)cc1 [I, 3-Benzylsulfanyl-5-(1H-indol-2-yl)-2H-1,2,4-triazole]
- IC50 (MCF-7) (MCF-7): 4.53 µg/mL (≈ 14.8 µM)
- IC50 (HEPG-2) (HEPG-2): 3.58 µg/mL (≈ 11.7 µM)

Compound: CNC(=O)c1cc(Oc2ccc(NC(=O)Nc3ccc(Cl)c(C(F)(F)F)c3)cc2)ccn1 [Sorafenib]
- IC50 (MCF-7 cells [9]): 2130 nM

Compound: COc1cccc2c1C(=O)c1c(O)c3c(c(O)c1C2=O)C[C@@](O)(C(=O)CO)C[C@@H]3O[C@H]1C[C@H](N)[C@H](O)[C@H](C)O1 [doxorubicin]
- IC50 (MCF-7) (MCF-7): 4.0 µg/mL (≈ 7.36 µM)
- IC50 (HEPG-2) (HEPG-2): 4.0 µg/mL (≈ 7.36 µM)
